For 17 compounds, IC50 and Activity results are on record in ChEMBL document CHEMBL1149584, “Synthesis and structure-activity relationships of new antiproliferative and proapoptotic retinoid-related biphenyl-4-yl-acrylic acids” (Bioorg Med Chem, 2007).

Activity calls are given as the source filed them. No cut-off for these calls is given here.

One assay concerns NB-4. As to the kind of experiment: Antiproliferative activity against human NB4 cells after 72 hrs. Type of assay: functional, cell-based. The settings on record: NB-4, 72 h. A digest of the protocol:
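Leukemia cells were exposed to drug for 24 h, and growth inhibition was assessed at 72 h by cell counting. IC₅₀ is the concentration giving a 50% drop in cell number versus untreated control.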

Assay [1] in a line: Antiproliferative activity against human cisplatin-resistant IGROV1/Pt1 cells with p53 mutation after 72 hrs. Type of assay: functional, cell-based, IGROV-1. The gist of the method:
(§1)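 Ovarian carcinoma cells in log-phase growth were seeded in duplicate. Drug was added 24 h after seeding and exposure lasted 72 h. Cells were harvested and counted with a cell counter. IC₅₀ is the concentration giving a 50% drop in cell number versus untreated control.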

The subject of assay [2] is IGROV-1. Kind of assay: Antiproliferative activity against human IGROV1 cells after 72 hrs. Type of assay: functional, cell-based. The settings on record: IGROV-1, 72 h. The gist of the method:
as §1

For assay [3], the system named is IGROV-1. Kind of assay: Cell cycle arrest in IGROV1 cells assessed as accumulation at subG1 phase by FAC scan flow cytometry. Type of assay: functional, cell-based. The settings on record: Homo sapiens, TDE = time-dependent effect. A digest of the protocol:
(§2)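 Cells treated at the IC₈₀ concentration. Cell cycle distribution of propidium iodide-stained cells measured by FACScan flow cytometry at 24, 48 and 72 h of treatment. One experiment representative of three.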
Background: Flow cytometry measures light scatter and fluorescence of single cells or particles in a stream.

Assay [4] relates to IGROV-1. As to the kind of experiment: Induction of DNA damage in IGROV1 cells assessed as p53 protein phosphorylation after 6 hrs. Type of assay: functional, cell-based. As to conditions: Homo sapiens.
The subject of assay [5] is IGROV-1. As to the kind of experiment: Cell cycle arrest in IGROV1 cells assessed as accumulation at G1/S phase by FAC scan flow cytometry. Type of assay: functional, cell-based. The settings on record: Homo sapiens. The gist of the method: as §2
The subject of assay [6] is IGROV-1. Kind of assay: Induction of apoptosis in IGROV1 cells after 72 hrs by TUNEL assay. Type of assay: functional, Homo sapiens. Details: concentration or dose not given beside the values. A digest of the protocol:
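Cells exposed to drug for 72 h, fixed in 4% paraformaldehyde for 60 min at room temperature, then washed and resuspended in ice-cold PBS. Apoptosis detected by TUNEL and analyzed by flow cytometry.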

Assay [7] deals with IGROV-1. As to the kind of experiment: Induction of DNA damage in IGROV1 cells assessed as RPA2 protein phosphorylation after 6 hrs. The assay is classed as functional, cell-based. The settings on record: Homo sapiens.
For assay [8], the target named is T1, MAP kinase p38 (Homo sapiens) (UniProt O15264+Q15759+Q16539+P53778). As to the kind of experiment: Activation of p38 kinase in IGROV1 cells assessed as phosphorylation after 18 hrs. Type of assay: cell-based. As to conditions: IGROV-1. The gist of the method: (§3)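 Cells treated for 18 h at each compound's IC₈₀ concentration. Lysates analyzed by Western blot with phospho-specific antibodies to detect activated JNK and p38.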

For assay [9], the target named is c-Jun N-terminal kinase, JNK (Homo sapiens) (UniProt P45983+P53779+P45984). As to the kind of experiment: Activation of JNK in IGROV1 cells assessed as phosphorylation after 18 hrs. Type of assay: cell-based. As to conditions: IGROV-1. The gist of the method: as §3
Assay [10] addresses T1, MAP kinase p38 (Homo sapiens). As to the kind of experiment: Activation of p38 kinase in IGROV1/Pt1 cells with p53 mutation assessed as phosphorylation after 18 hrs. The assay is classed as cell-based. The settings on record: IGROV-1. The gist of the method: as §3
For assay [11], the system named is IGROV-1. Kind of assay: Induction of DNA damage in IGROV1 cells assessed as H2AX histone phosphorylation after 6 hrs. The assay is classed as functional, cell-based. The settings on record: Homo sapiens.
Setting [12] is: Homo sapiens, IGROV-1/Pt1, 72 h.

Turning to `COc1ccc(-c2ccc(/C=C(/Br)C(=O)O)cc2)cc1C12CC3CC(CC(C3)C1)C2`, the IC50 was 41000 nM in the assay on NB-4, over 10000 nM in assay [1] (setting [12]) and 30600 nM in the assay with IGROV-1 [2].
Take `O=C(O)/C=C/c1ccc(-c2cccc(C34CC5CC(CC(C5)C3)C4)c2)cc1`: the IC50 in assay [1] (setting [12]) stood at 21900 nM; in the assay with IGROV-1 [2], 18800 nM.
For `O=Cc1cc(-c2ccc(/C=C/C(=O)O)cc2)cc(C23CC4CC(CC(C4)C2)C3)c1O`, the IC50 in the assay on NB-4 turned out to be 1610 nM; in assay [1] (setting [12]), 2720 nM; with IGROV-1 [2] it was 1640 nM.
With `O=C(O)/C(Br)=C\c1ccc(-c2cc3c(c(C45CC6CC(CC(C6)C4)C5)c2)OCO3)cc1`, the IC50 in the assay on NB-4 was determined as 72300 nM; in [1] (setting [12]), 34100 nM; in the assay on IGROV-1 [2], 36600 nM.
Consider `Cl.NCc1cc(-c2ccc(/C=C/C(=O)O)cc2)cc(C23CC4CC(CC(C4)C2)C3)c1O`, for which the values for the Activity result in the assay with IGROV-1 [3] and with IGROV-1 [6] were “tde” and 55%, respectively. The outcome in the assay on IGROV-1 [4], with IGROV-1 [5] and in the assay on IGROV-1 [7] was Active. The IC50 was determined as 180 nM in the assay on NB-4, 390 nM in assay [1] (setting [12]) and 450 nM in the assay with IGROV-1 [2].
For `COc1ccc(-c2ccc(/C=C(\Br)C(=O)O)cc2)cc1C12CC3CC(CC(C3)C1)C2`, the IC50 is 17900 nM in the assay with NB-4, over 20000 nM in assay [1] (setting [12]) and over 20000 nM in the assay on IGROV-1 [2].
As to `COc1cc(-c2ccc(/C=C/C(=O)O)cc2)cc(C23CC4CC(CC(C4)C2)C3)c1O`, the results for the IC50 with NB-4 and in the assay on IGROV-1 [2] were 270 nM and 520 nM, respectively.
For the compound `COc1cc(-c2ccc(/C=C/C(=O)O)cc2)cc(C23CC4CC(CC(C4)C2)C3)c1OC`, the IC50 with NB-4 came to 1890 nM; in [1] (setting [12]) it was 2400 nM; with IGROV-1 [2] it was 710 nM.
Turning to `O=C(O)/C=C/c1ccc(-c2cc(CO)c(O)c(C34CC5CC(CC(C5)C3)C4)c2)cc1`, the result in the assay with IGROV-1 [4] and in the assay on IGROV-1 [7] was Active. In addition, the IC50 amounted to 190 nM in the assay with NB-4, 1040 nM in assay [1] and 760 nM in the assay on IGROV-1 [2]. The compound also displayed an Activity in the assay with IGROV-1 [6] of 45%.
Regarding `O=C(O)/C=C/c1ccc(-c2cc3c(c(C45CC6CC(CC(C6)C4)C5)c2)OCO3)cc1`, the Activity entry was “tde” in the assay with IGROV-1 [3] and 50% with IGROV-1 [6]. The outcome (in the assay on IGROV-1 [4]; with IGROV-1 [5]; in assay [8]; in the assay with IGROV-1 [7]; in assay [9]) was Active. Moreover, the IC50 amounted to 260 nM with NB-4, 460 nM in assay [1] (setting [12]) and 390 nM with IGROV-1 [2].
For `O=C(O)/C=C/c1ccc(-c2cc3c(c(C45CC6CC(CC(C6)C4)C5)c2)OCCO3)cc1`, the Activity result is “tde” in the assay on IGROV-1 [3] and 30% in the assay on IGROV-1 [6]. Besides, the outcome with IGROV-1 [4], in the assay on IGROV-1 [5] and with IGROV-1 [7] was Active. Further, the IC50 in the assay on NB-4 turned out to be 110 nM; in assay [1] (setting [12]) it was 480 nM; in the assay with IGROV-1 [2] it was 230 nM.
In the case of `COc1c(O)cc(-c2ccc(/C=C/C(=O)O)cc2)cc1C12CC3CC(CC(C3)C1)C2`, the Activity result is “tde” in the assay with IGROV-1 [3] and 20% with IGROV-1 [6]. Moreover, the outcome in the assay on IGROV-1 [4], with IGROV-1 [5] and with IGROV-1 [7] was Active. For the same compound, the IC50 with NB-4 stood at 550 nM; in [1] (setting [12]) it was 970 nM; in the assay on IGROV-1 [2], 570 nM.
As to `CC(=O)NCc1cc(-c2ccc(/C=C/C(=O)O)cc2)cc(C23CC4CC(CC(C4)C2)C3)c1O`, the IC50 in the assay with NB-4 is 990 nM; in assay [1] (setting [12]), 2890 nM; in the assay on IGROV-1 [2] it was 1240 nM.
`O=C(O)/C=C/c1ccc(-c2ccc(O)c(C34CC5CC(CC(C5)C3)C4)c2)cc1` [ADAROTENE]: the result (in the assay with IGROV-1 [4]; in assay [10]; in the assay with IGROV-1 [7]) was Active. Moreover, in the assay with IGROV-1 [6], the Activity is given as 51%. The same compound gave an IC50 in assay [1] (setting [12]) of 400 nM.
Regarding `COc1ccc(-c2ccc(/C=C/C(=O)O)cc2)cc1C12CC3CC(CC(C3)C1)C2`, the Activity result in the assay on IGROV-1 [3] was “tde”; in the assay on IGROV-1 [6], 47%. In addition, the outcome in the assay with IGROV-1 [4], with IGROV-1 [5], in the assay with IGROV-1 [11] and in the assay on IGROV-1 [7] was Active. Moreover, the values for the IC50 (with NB-4; in assay [1] (setting [12]); in the assay on IGROV-1 [2]) were 1100 nM, 1430 nM and 1190 nM, respectively.
`COc1ccc(-c2ccc(C#CC(=O)O)cc2)cc1C12CC3CC(CC(C3)C1)C2`: the results for the IC50 (in [1] (setting [12]); with IGROV-1 [2]) were 4800 nM and 1700 nM, respectively.
Regarding `O=C(O)C#Cc1ccc(-c2cc3c(c(C45CC6CC(CC(C6)C4)C5)c2)OCO3)cc1`, the figures for the IC50 (with NB-4; in [1] (setting [12]); in the assay with IGROV-1 [2]) were 2000 nM, 4800 nM and 3600 nM, respectively.

For orientation: IC50 means the concentration that gives 50% inhibition.
